The record followed here is ChEMBL document CHEMBL1149879, “Ten-membered lactones from Phomopsis sp., an endophytic fungus of Azadirachta indica” (2008).

≈ marks a conversion by molar mass, not a printed value.

The subject of one assay is Botrytis cinerea. The assay can be described thus: Antifungal activity against Botrytis cinerea YM3061 after 72 hrs by disk diffusion method. It is filed as functional. The essentials:
(§1)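 Paper-disk diffusion. Fungi grown on PDA at 28 °C; spores mixed into melted PDA at 1 × 10^6 spores/mL and poured into plates. Compounds in 50% aqueous DMSO, serially double diluted from 500 to 15.63 µg/mL, loaded onto sterile 6 mm paper disks. Dried disks placed on agar, incubated 28 °C for 72 h, inhibition zones then measured.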
A general note: Agar diffusion results depend on both activity and mobility in agar.
A word on the MIC: it is the lowest concentration found to suppress growth. Lower therefore signals inhibition by little substance. In turn, `CC(=O)O[C@@H]1C[C@@H](C)OC(=O)CC[C@H](O)CC1=O` returned an MIC of 250 µg/mL (≈ 968 µM).

In the case of `CC(=O)O[C@@H]1C[C@@H](C)OC(=O)[C@H]2O[C@H]2/C=C/[C@@H]1O` [8ALPHA-ACETOXYMULTIPLOLIDE A], the MIC is 62.5 µg/mL (≈ 244 µM). Against the preceding compound, the MIC is about 4-fold lower.

Take `CC(=O)O[C@H]1/C=C/[C@@H]2O[C@@H]2C(=O)O[C@H](C)C[C@H]1O` [7ALPHA-ACETOXYMULTIPLOLIDE A]: the MIC was over 500 µg/mL.

NYSTATIN registered an MIC of 31.2 µg/mL.

`C[C@@H]1C[C@@H](O)[C@@H](O)/C=C/C=C\C(=O)O1`: the minimum inhibitory concentration (MIC) worked out at 500 µg/mL (≈ 2520 µM).

The compound `C[C@@H]1C[C@@H](O)[C@@H](O)/C=C/[C@@H]2O[C@@H]2C(=O)O1` [MULTIPLOLIDE A] yielded a minimum inhibitory concentration (MIC) of over 500 µg/mL.

The next assay concerns Ophiostoma minus. The assay can be described thus: Antifungal activity against Ophiostoma minus YM3429 after 72 hrs by disk diffusion method. The class given is functional. In outline: as §1
`CC(=O)O[C@@H]1C[C@@H](C)OC(=O)CC[C@H](O)CC1=O` registered a minimum inhibitory concentration (MIC) of over 500 µg/mL.

In turn, `CC(=O)O[C@@H]1C[C@@H](C)OC(=O)[C@H]2O[C@H]2/C=C/[C@@H]1O` [8ALPHA-ACETOXYMULTIPLOLIDE A] displayed an MIC of 31.2 µg/mL (≈ 122 µM).

Take `CC(=O)O[C@H]1/C=C/[C@@H]2O[C@@H]2C(=O)O[C@H](C)C[C@H]1O` [7ALPHA-ACETOXYMULTIPLOLIDE A]: the MIC is over 500 µg/mL.

Compound NYSTATIN displayed an MIC of 31.2 µg/mL.

In turn, `C[C@@H]1C[C@@H](O)[C@@H](O)/C=C/C=C\C(=O)O1` yielded an MIC of over 500 µg/mL.

Compound `C[C@@H]1C[C@@H](O)[C@@H](O)/C=C/[C@@H]2O[C@@H]2C(=O)O1` [MULTIPLOLIDE A] gave an MIC of over 500 µg/mL.

The test system of a further assay is Bipolaris maydis. Put plainly: Antifungal activity against Helminthosporium maydis YM3076 after 72 hrs by disk diffusion method. It is filed as functional. The essentials:
as §1
The compound `CC(=O)O[C@@H]1C[C@@H](C)OC(=O)CC[C@H](O)CC1=O` registered an MIC of 500 µg/mL (≈ 1940 µM).

In turn, `CC(=O)O[C@@H]1C[C@@H](C)OC(=O)[C@H]2O[C@H]2/C=C/[C@@H]1O` [8ALPHA-ACETOXYMULTIPLOLIDE A] showed an MIC of 500 µg/mL (≈ 1950 µM).

`CC(=O)O[C@H]1/C=C/[C@@H]2O[C@@H]2C(=O)O[C@H](C)C[C@H]1O` [7ALPHA-ACETOXYMULTIPLOLIDE A] yielded an MIC of over 500 µg/mL.

NYSTATIN gave an MIC of 31.2 µg/mL.

As to `C[C@@H]1C[C@@H](O)[C@@H](O)/C=C/C=C\C(=O)O1`, it took 500 µg/mL (≈ 2520 µM) to inhibit growth (MIC).

Turning to `C[C@@H]1C[C@@H](O)[C@@H](O)/C=C/[C@@H]2O[C@@H]2C(=O)O1` [MULTIPLOLIDE A], the minimal inhibitory concentration (MIC) was 500 µg/mL (≈ 2330 µM).

The subject of another assay is Fusarium avenaceum. The assay can be described thus: Antifungal activity against Fusarium avenaceum YM3065 after 72 hrs by disk diffusion method. It is filed as functional. In outline:
as §1
Compound `CC(=O)O[C@@H]1C[C@@H](C)OC(=O)CC[C@H](O)CC1=O` displayed a minimal inhibitory concentration (MIC) of over 500 µg/mL.

Take `CC(=O)O[C@@H]1C[C@@H](C)OC(=O)[C@H]2O[C@H]2/C=C/[C@@H]1O` [8ALPHA-ACETOXYMULTIPLOLIDE A]: the MIC was over 500 µg/mL.

In turn, `CC(=O)O[C@H]1/C=C/[C@@H]2O[C@@H]2C(=O)O[C@H](C)C[C@H]1O` [7ALPHA-ACETOXYMULTIPLOLIDE A] gave an MIC of over 500 µg/mL.

As for NYSTATIN, it took 62.5 µg/mL to inhibit growth (MIC).

`C[C@@H]1C[C@@H](O)[C@@H](O)/C=C/C=C\C(=O)O1` yielded an MIC of over 500 µg/mL.

Regarding `C[C@@H]1C[C@@H](O)[C@@H](O)/C=C/[C@@H]2O[C@@H]2C(=O)O1` [MULTIPLOLIDE A], the MIC is over 500 µg/mL.

The next assay relates to Talaromyces islandicus. Put plainly: Antifungal activity against Penicillium islandicum YM3104 after 72 hrs by disk diffusion method. It is filed as functional. In outline: as §1
Compound `CC(=O)O[C@@H]1C[C@@H](C)OC(=O)CC[C@H](O)CC1=O` came in with an MIC of 250 µg/mL (≈ 968 µM).

As for `CC(=O)O[C@@H]1C[C@@H](C)OC(=O)[C@H]2O[C@H]2/C=C/[C@@H]1O` [8ALPHA-ACETOXYMULTIPLOLIDE A], the minimum inhibitory concentration (MIC) was 250 µg/mL (≈ 976 µM).

Compound `CC(=O)O[C@H]1/C=C/[C@@H]2O[C@@H]2C(=O)O[C@H](C)C[C@H]1O` [7ALPHA-ACETOXYMULTIPLOLIDE A] returned an MIC of over 500 µg/mL.

In turn, NYSTATIN showed a minimum inhibitory concentration (MIC) of 15.6 µg/mL.

In turn, `C[C@@H]1C[C@@H](O)[C@@H](O)/C=C/C=C\C(=O)O1` yielded an MIC of over 500 µg/mL.

`C[C@@H]1C[C@@H](O)[C@@H](O)/C=C/[C@@H]2O[C@@H]2C(=O)O1` [MULTIPLOLIDE A] gave an MIC of 250 µg/mL (≈ 1170 µM).

The subject of a further assay is Aspergillus niger. Put plainly: Antifungal activity against Aspergillus niger YM3029 after 72 hrs by disk diffusion method. The class given is functional. In outline: as §1
The compound `CC(=O)O[C@@H]1C[C@@H](C)OC(=O)CC[C@H](O)CC1=O` came in with an MIC of 125 µg/mL (≈ 484 µM).

The compound `CC(=O)O[C@@H]1C[C@@H](C)OC(=O)[C@H]2O[C@H]2/C=C/[C@@H]1O` [8ALPHA-ACETOXYMULTIPLOLIDE A] came in with an MIC of 125 µg/mL (≈ 488 µM).

`CC(=O)O[C@H]1/C=C/[C@@H]2O[C@@H]2C(=O)O[C@H](C)C[C@H]1O` [7ALPHA-ACETOXYMULTIPLOLIDE A] gave an MIC of 125 µg/mL (≈ 488 µM).

NYSTATIN yielded an MIC of 15.6 µg/mL.

`C[C@@H]1C[C@@H](O)[C@@H](O)/C=C/C=C\C(=O)O1` yielded an MIC of 125 µg/mL (≈ 631 µM). Against the preceding compound, the MIC is about 8-fold higher.

`C[C@@H]1C[C@@H](O)[C@@H](O)/C=C/[C@@H]2O[C@@H]2C(=O)O1` [MULTIPLOLIDE A]: inhibition of growth (MIC) required 250 µg/mL (≈ 1170 µM).

Another assay has as its system Fusarium verticillioides. Put plainly: Antifungal activity against Fusarium moniliforme YM3067 after 72 hrs by disk diffusion method. The class given is functional. In outline:
as §1
For `CC(=O)O[C@@H]1C[C@@H](C)OC(=O)CC[C@H](O)CC1=O`, the MIC was over 500 µg/mL.

For the compound `CC(=O)O[C@@H]1C[C@@H](C)OC(=O)[C@H]2O[C@H]2/C=C/[C@@H]1O` [8ALPHA-ACETOXYMULTIPLOLIDE A], the MIC amounted to 500 µg/mL (≈ 1950 µM).

The compound `CC(=O)O[C@H]1/C=C/[C@@H]2O[C@@H]2C(=O)O[C@H](C)C[C@H]1O` [7ALPHA-ACETOXYMULTIPLOLIDE A] showed an MIC of over 500 µg/mL.

NYSTATIN returned an MIC of 62.5 µg/mL.

On to `C[C@@H]1C[C@@H](O)[C@@H](O)/C=C/C=C\C(=O)O1`, for which the MIC was over 500 µg/mL.

Compound `C[C@@H]1C[C@@H](O)[C@@H](O)/C=C/[C@@H]2O[C@@H]2C(=O)O1` [MULTIPLOLIDE A] displayed an MIC of over 500 µg/mL.
